# Test results taken from paper PMC5075014 (Medicinal Chemistry Research, 2016).
# Tested on: MCF-7 (human breast cancer) cell line
# Assay: WST-1 assay, anticancer activity, breast cancer MCF-7
# Assay type: cell-based
# Conditions: MCF-7 cell line
# Procedure, shortened: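 Cells were grown at 37 °C under 5 % CO2 and seeded at 1 × 10^4 cells/well in DMEM with 10 % FCS, streptomycin and penicillin. They were exposed to the test compound at 0–100 μg/mL for 72 h, then given WST-1 for 1 h. Absorbance was read at 450 nm against a background control, with a 600 nm reference. Values are means of at least two independent experiments run in triplicate.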
smiles,measurement,value
"CN(C)CCCN1c2ccccc2Sc2cccnc21 [Prothipendyl, 10-dimethylaminopropyl-1-azaphenothiazine]",times less active than the most active diazaphenothiazines,5-6 times
